# Bioassay records deposited in PubChem BioAssay by several laboratories.
# Rows were chosen to be rich in hits. Some 3% of all compounds tested hit in one or more screens of this group.
# aDG glyco up – increases alpha dystroglycan glycosylation. hit rate 0.22% among 360,000. Pro5-aDG cells, alpha-DG glycosylation AlphaScreen (IIH6); 0% Pro5, 100% B10-LARGE cell signal. activation, % at 10 µM;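 active = activation of at least 8% versus controls, or a plate z-score of at least 8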;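 note: Pro5 are CHO cells carrying HIG-tagged alpha-DG that lacks glycosylation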
# JMJD2C inh – inhibitors of human GASC-1 (JMJD2C) demethylase; AID 2099; inhibition, % at 2.35 µM; hit rate 0.069% among 330,000; Q9H3R0; GST-JMJD2C(1-420) H3K9me3 demethylation, DELFIA europium;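 active = more than half of a compound's replicate wells show inhibition beyond 50%, single wells judged on their own value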;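 note: signal counts dimethyl H3K9 product captured on neutravidin plate; 0% = median of DMSO wells and 100% = 0.3 times that DMSO median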
# NR3A LBD binder – modulates the human NR3A ligand-binding domain. Tm shift relative to glycine control, % at 25 µM. hit rate 2.5% among 340,000. AID 1259313. NR3A LBD differential scanning fluorimetry, Tm shift; 0% = protein alone, 100% = glycine-bound protein;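 active = melting temperature shift of at least 10% of the positive control shift, at one fixed dose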
# Hep lipid drop – hepatic lipid droplet formation modulation; AML12 mouse hepatocytes, oleate lipid droplets, BODIPY imaging; AID 1656; hit rate 0.4% among 240,000; inhibition, % at 6.5 µM;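 active = lipid droplet intensity inhibited by at least 50%, with more than 500 cells counted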
#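 Assay system: AML12 mouse liver cells | Compound dosing: One dose, 6.5 µM compound | Read-out basis: Droplet intensity reduction, % inhibition | Measured by: Fluorescence imaging, 20x objective, two fields per well | Schedule: Overnight treatment with compound plus oleate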
# NPR1 activator – GC-A (human) enzyme activation; activation, % at 10 µM; P16066; hit rate 0.14% among 370,000; HEK293 GC-A cells, cGMP TR-FRET, EC30 ANP; 0% at EC30 ANP, 100% saturating ANP; in the data active = activation above about 40%
# Target sequence (P16066 whole entry, looked up): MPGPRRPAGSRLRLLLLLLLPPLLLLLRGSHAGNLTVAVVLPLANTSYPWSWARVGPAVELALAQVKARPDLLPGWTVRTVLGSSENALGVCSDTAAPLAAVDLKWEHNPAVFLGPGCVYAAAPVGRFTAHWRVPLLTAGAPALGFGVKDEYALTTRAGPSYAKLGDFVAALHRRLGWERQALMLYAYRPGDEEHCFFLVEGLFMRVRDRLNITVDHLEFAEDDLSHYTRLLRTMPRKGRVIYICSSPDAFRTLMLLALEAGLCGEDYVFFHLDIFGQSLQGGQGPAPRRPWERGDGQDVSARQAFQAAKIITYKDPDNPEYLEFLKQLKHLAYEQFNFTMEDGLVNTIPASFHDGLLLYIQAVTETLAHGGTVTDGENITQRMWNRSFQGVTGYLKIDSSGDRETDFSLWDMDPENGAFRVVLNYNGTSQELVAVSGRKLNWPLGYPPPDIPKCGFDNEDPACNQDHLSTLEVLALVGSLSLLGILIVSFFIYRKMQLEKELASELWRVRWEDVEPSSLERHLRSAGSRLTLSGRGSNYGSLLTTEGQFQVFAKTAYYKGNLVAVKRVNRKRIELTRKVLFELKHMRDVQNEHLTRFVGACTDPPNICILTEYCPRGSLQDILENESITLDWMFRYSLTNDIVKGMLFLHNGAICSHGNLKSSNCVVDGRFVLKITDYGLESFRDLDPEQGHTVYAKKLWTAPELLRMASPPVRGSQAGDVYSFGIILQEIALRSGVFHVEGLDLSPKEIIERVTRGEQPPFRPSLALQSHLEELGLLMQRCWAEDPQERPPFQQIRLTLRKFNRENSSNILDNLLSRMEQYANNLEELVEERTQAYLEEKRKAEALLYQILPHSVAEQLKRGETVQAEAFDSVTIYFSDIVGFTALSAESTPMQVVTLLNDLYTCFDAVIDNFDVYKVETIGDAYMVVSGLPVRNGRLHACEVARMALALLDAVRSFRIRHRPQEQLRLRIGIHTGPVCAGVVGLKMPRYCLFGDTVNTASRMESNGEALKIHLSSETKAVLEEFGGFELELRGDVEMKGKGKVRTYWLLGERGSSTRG
# GC-B act – GC-B (human) receptor activation; P20594; HEK293-GC-B cells, CNP EC30, cGMP TR-FRET; 0% at EC30 CNP, 100% saturating CNP; activation, % at 10 µM; hit rate 0.11% among 370,000;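 active = activation at 10 µM reaching about 35% in either raw or pattern-adjusted values, limit read from the data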
# * hit, by the source's call; ? = inconclusive; . = not tested or not shown.
SMILES,aDG glyco up,JMJD2C inh,NR3A LBD binder,Hep lipid drop,NPR1 activator,GC-B act
O=C(Nc1ccc(Cl)c(Cl)c1)Nc1ccccc1O,0,-8,466*,6,5,-4
Nc1cc(-c2ccc(Br)cc2)nc2cc(-c3ccccc3)nn12,1,17,34*,-20,4,2
O=C(CSc1nc2ccc(NC(=O)c3ccccc3C(=O)O)cc2s1)Nc1ccc(F)c([N+](=O)[O-])c1,0,-20,18*,4,-1,-2
Nc1ccc(N=Nc2ccccc2)cc1[N+](=O)[O-],-1,.,29*,.,4,-6
CCCCCC(=O)N=Nc1c(O)[nH]c2ccc([N+](=O)[O-])cc12,0,-7,30*,?,22,28
CCOC(=O)C(Oc1ccc2c(-c3ccccc3)cc(=O)oc2c1C)c1ccccc1 (stereo not drawn),0,3,14*,-23,3,1
N/C(=N/OC(=O)c1ccccc1Cl)c1ncc([N+](=O)[O-])s1,1,-1,2,5,-1,-10
CCOC(=O)NC(=S)Nc1ccc(C(C)(C)C)cc1Br,0,2,18*,0,-6,14
COc1ccc(-c2csc(NC(=S)NC(=O)c3ccco3)n2)cc1,0,-1,0,-13,1,-13
O=C(OC1CCOC1=O)C1CCN(S(=O)(=O)c2ccccc2)CC1 (stereo not drawn),0,-8,0,.,2,4
Cc1ccc2nc(-c3sc4nc(C)cc(C)c4c3N)[nH]c2c1,1,2,15*,-17,14,6
COc1cccc(C(=O)N2CCC[C@@H]2C(=O)N2CCC[C@H]2C(=O)NCc2ccccc2)c1,.,.,.,.,-4,-7
COc1ccc(Cl)cc1C(=O)O/N=C(\N)c1ccc(Cl)cc1,0,-2,20*,-8,5,-7
CCCOc1ccc(CC(=O)NNC(=S)Nc2ccccc2)cc1Br,0,13,19*,13,0,3
O=C(CN1c2ccccc2Sc2ccccc21)NNC(=S)Nc1ccc(Cl)cc1Cl,0,4,21*,.,0,1
COc1cc(C2C(C(C)=O)=C(O)C(=O)N2CCc2ccc(OC)c(OC)c2)ccc1O (stereo not drawn),0,-13,2,.,2,2
Cc1ccc(CNC(=O)C(=O)NCC2OCCN2C(=O)c2cccs2)cc1 (stereo not drawn),0,-10,15*,-4,3,5
c1ccc(Cn2ccnc2SCc2nnc(-c3ccccc3)o2)cc1,0,4,11*,7,1,-4
COc1cc(/C=N/NC(=O)Cc2csc(N3CCOCC3)n2)cc(OC)c1O,0,-2,15*,40,-4,-6
CCOC(=O)c1c(C)n(C)c2cc(-c3ccc(C)cc3)c(O)cc12,0,-6,1,-2,4,-2
CC(C)NC(=O)N(C)C[C@H]1Oc2ccc(NC(=O)CCC(F)(F)F)cc2C(=O)N([C@H](C)CO)C[C@@H]1C,0,6,13*,.,2,-4
CSc1ccc(C(=O)NCC2CCN(C(=O)C(=O)c3cc4ccccc4o3)CC2)cc1,.,.,.,.,-3,-4
COc1ccc(N2C(=O)CC(Sc3nnnn3-c3ccc(F)cc3)C2=O)cc1 (stereo not drawn),-1,2,1,-22,12,4
O=C(Nc1ccccc1)Nc1snnc1C(=O)Nc1cccc(O)c1,0,15,24*,-24,-6,-6
O=C(/C=C/Nc1ccc([N+](=O)[O-])cc1Br)c1cccc2ccccc12,0,22,13*,5,-1,0
SMILES,aDG glyco up,JMJD2C inh,NR3A LBD binder,Hep lipid drop,NPR1 activator,GC-B act
Cc1cc(F)ccc1-c1cc(C(=O)NC(C)C)[nH]n1,0,.,.,.,1,2
C#CCNC(=O)C[C@H]1C[C@@]2(C(=O)OC)C(=C[C@H](COCc3ccccc3)O[C@@H]2C)N(CCCCCCCC)C1=O,.,.,.,.,0,-1
CCOC(=O)C1C(C(C)=O)=C(c2ccccc2)c2ccccc2N1S(=O)(=O)C(F)(F)F (stereo not drawn),0,.,11*,.,-5,-3
O=C(Nc1ccccc1)n1ccc2ccc(-c3ccc4cc[nH]c4c3)cc21,.,.,.,.,-7,0
COC(=O)N/N=C/c1c(C)c(C(=O)c2ccc(F)cc2)n2ccccc12,0,21,1,-26,-2,3
COc1ccc(NC(=O)Nc2cc(C)cc(C)c2)cn1,0,-6,-430,19,3,1
CCc1ccc(NC2=CC(=O)C(=O)c3ccccc32)cc1,5.4*,.,3,.,.,.
Cc1c(C(=O)Nc2ccc3oc(-c4cccnc4)nc3c2)oc2ccccc12,0,-3,16*,.,11,-2
O=C(Nc1cccc(F)c1)Nc1cnccn1,0,-4,21*,-2,3,-2
Cc1ccc(Nc2nc(-c3ccccc3)cs2)nc1,0,4,4,.,9,-5
CCCN1CCS(=O)(=O)N(Cc2cn(Cc3ccc(OC)cc3)nn2)C(C(=O)OC)C1 (stereo not drawn),.,.,.,.,0,-1
CC/C(=N\NC(=O)CNC(=O)/C=C/c1ccco1)c1ccccc1,0,1,0,.,8,-2
C/C(=N\OCC(=O)Nc1ccc(F)c(F)c1F)c1cc2ccccc2o1,0,6,-8,0,0,2
CCc1nc(Nc2ccncc2)c2oc3ccccc3c2n1,0,3,2,.,9,2
COc1ccc(N=c2oc3cc(O)ccc3cc2C(=O)Nc2ccccn2)cc1OC,-1,-5,15*,34,11,-5
Cc1ccc(OCC(O)CNS(=O)(=O)c2ccccc2C(=O)O)cc1 (stereo not drawn),0,1,13*,10,5,5
C/C(C=NNC(=O)CSc1nc2ccccc2n1C)=C\c1ccccc1,.,.,.,.,-4,5
CCC1(C)CC2(CCCN(CCC(=O)c3ccccc3)C2)CCO1 (stereo not drawn),1,-1,-1,2,43*,-1
CCN(CC(=O)N1CCC(C)CC1)S(=O)(=O)c1ccc(C)cc1,0,4,-1,-32,1,1
Cc1ccc(O)c(/C=N/NC(=O)c2[nH]ncc2Br)c1,0,8,-16,-10,6,-3
